LANA-H2A inh: blocks KSHV LANA binding to histone H2A/H2B; Q9QR71; AID 2629; cell-free LANA-H2A/H2B peptide, fluorescence polarization; actives 0.6% (n = 320,000); inhibition, % (concentration not given with the values); in the data active = inhibition mostly above about 10%, no sharp cut-off; inactive = mostly below about 6.7%
HDAC3 inh: human HDAC3 inhibition; inhibition, % at 8.3 µM; AID 2718; O15379; actives 0.15% (n = 320,000); recombinant HDAC3, fluorogenic peptide/trypsin coupled, fluorescence; in the data active = inhibition above about 26%, passing the limit was not always enough
DSG3 Ab inh: blocks pemphigus antibody binding to human desmoglein-3 | actives 0.48% (n = 310,000) | P32926 | DSG3-coupled beads, scFv-anti-DSG3-GFP binding, flow cytometry; hits give low values | binding (percent of control), % at 10 µM;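 active = binding more than 3 SD below its plate's average and above zero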;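 also: hits lower antibody fragment binding to DSG3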
Target sequence (P32926 whole entry, looked up, the tested form may be a part): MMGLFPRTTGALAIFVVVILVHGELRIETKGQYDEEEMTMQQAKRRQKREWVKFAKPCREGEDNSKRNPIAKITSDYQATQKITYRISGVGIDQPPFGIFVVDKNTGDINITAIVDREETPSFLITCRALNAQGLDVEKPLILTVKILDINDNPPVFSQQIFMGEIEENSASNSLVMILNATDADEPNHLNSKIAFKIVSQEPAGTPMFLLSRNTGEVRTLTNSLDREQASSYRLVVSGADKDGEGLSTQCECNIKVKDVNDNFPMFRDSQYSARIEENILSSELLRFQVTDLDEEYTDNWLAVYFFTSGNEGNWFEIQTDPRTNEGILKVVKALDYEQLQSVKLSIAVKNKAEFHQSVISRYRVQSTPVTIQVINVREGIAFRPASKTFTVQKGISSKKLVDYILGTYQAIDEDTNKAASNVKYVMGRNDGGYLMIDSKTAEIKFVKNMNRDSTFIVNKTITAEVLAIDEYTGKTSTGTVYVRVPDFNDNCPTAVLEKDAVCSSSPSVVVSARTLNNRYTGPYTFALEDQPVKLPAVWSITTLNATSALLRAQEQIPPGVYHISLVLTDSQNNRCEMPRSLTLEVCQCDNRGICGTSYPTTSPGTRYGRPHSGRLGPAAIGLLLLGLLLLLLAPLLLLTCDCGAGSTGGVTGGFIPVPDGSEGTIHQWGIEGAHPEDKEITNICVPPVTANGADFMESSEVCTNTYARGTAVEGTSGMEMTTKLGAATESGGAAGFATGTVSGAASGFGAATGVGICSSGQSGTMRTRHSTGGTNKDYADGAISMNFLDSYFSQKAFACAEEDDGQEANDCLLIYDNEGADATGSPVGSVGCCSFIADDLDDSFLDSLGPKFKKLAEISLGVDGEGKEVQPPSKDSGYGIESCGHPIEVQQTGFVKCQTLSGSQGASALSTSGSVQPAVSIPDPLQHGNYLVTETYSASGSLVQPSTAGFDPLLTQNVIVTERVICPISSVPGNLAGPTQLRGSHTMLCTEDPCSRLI
Arrestin-AP2 inh: human beta-arrestin and AP2 interaction inhibition; inhibition, % at 10 µM; FITC-arrestin peptide / GST-AP2 beads, flow cytometry; AP2 beta2 appendage carries R879A mutation; actives 0.31% (n = 340,000);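 active = inhibition above a set limit, near 3 SD of compounds lacking own fluorescence, cut at about 54% in these data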
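Measured by: flow cytometry, FL1 (488/535 nm); Material: AP2 appendage R879A on GSH beads; Evaluation: percent response; Timing: pre-incubation 12 min, peptide binding 1 h, room temperature; Also added: 50 nM FITC-arrestin peptide; Medium: PBS with 0.05% Tween 20 and 0.1% BSA.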
T cell modulator: modulates CD8 T cell binding to vesicles. 2C CD8+ T cell-vesicle binding, flow cytometry; hits give low values. response (vesicle binding), % at 7 µM. actives 0.068% (n = 330,000);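 active = response, share of CD8 T cells binding vesicles, and their 90th percentile fluorescence all below set limits, cut at about 80% in these data, passing the limit was not always enough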;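 also: values below 100% mean blocked vesicle binding to the CD8+ T cells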
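Assay system: 2C TCR transgenic mouse naive CD8+ T cells, MACS-purified | Read-out: CD8+ gate FL2 mean fluorescence as % of same-row positive control | Signal: High-throughput flow cytometry with anti-B7-1 and anti-CD8 staining | Timing: Binding step 1.5 h, 37 °C, antibody labelling 20 min, ice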
Each line names hits and unclear results; the compound was inactive in the other large screens. Hits are enriched below; roughly 1.5% of the tested compounds scored in any of these assays.

Cc1cc(C)nc(-n2ncc(C#N)c2N)n1	LANA-H2A inh 11
O=C(NCCc1ccccc1)c1cnc2n(c1=O)CCS2	LANA-H2A inh 12.5, HDAC3 inh inconclusive
O=C1CCC[C@@H]2[C@@H](Cc3ccccc3)[C@H](N3CCN(c4ccccc4)CC3)C[C@@H]3CCN1[C@@H]32	none (no result: LANA-H2A inh, HDAC3 inh, T cell modulator)
C=CC[C@@H](CC(=O)N(CCO)Cc1ccccc1)C(=O)NC[C@@H](OC(=O)[C@@H](CC=C)Cc1ccc(F)cc1)c1ccccc1	none
O=C(CSc1nnc(Cc2ccccc2)c(=O)[nH]1)Nc1ccccc1	none
CC(=O)c1ccc(NC(=S)Nc2ccc(Br)c(Cl)c2)cc1	LANA-H2A inh 36
COc1ccccc1N1CCN(C(=O)c2ccc(Cn3c(=O)[nH]c4ccsc4c3=O)cc2)CC1	none
CC(C)C(=O)Nc1ncc(Cc2ccccc2Cl)s1	none
COc1ccc(CNC(=O)c2ccc(-c3ccccc3)cc2)cc1OC	DSG3 Ab inh 76 (no result: HDAC3 inh)
COC(=O)[C@]1(C)N[C@H](CN(C)S(=O)(=O)c2ccc(OC(F)(F)F)cc2)[C@@H]2C(=O)N(C)C(=O)[C@@H]21	T cell modulator 0.0 (no result: LANA-H2A inh, HDAC3 inh)
COc1cc(OC)c2c(O)c3c(c(-c4c5c(c(O)c6c(OC)cc(OC)cc46)CO[C@@H](C)[C@H]5O)c2c1)[C@H](O)[C@H](C)OC3	DSG3 Ab inh 74
C=CCNC(=S)NNC(=O)c1ccc(OCC(C)C)cc1	LANA-H2A inh 19.2
CC[C@]12c3[nH]c4cc(CCC(=O)N(C)C)ccc4c3CCN1C(=O)[C@@H](CC(=O)NCc1cccc(C(F)(F)F)c1)C[C@@H]2C(=O)N1CCN(C(=O)C2CC2)CC1	none (no result: LANA-H2A inh, HDAC3 inh, T cell modulator)
O=C(NNC(=O)C1CC1)c1cc(=O)[nH]c2ccccc12	none
O=C(CN(Cc1ccccc1)S(=O)(=O)c1ccc(Cl)cc1)NCC1CCCO1 (stereo not drawn)	LANA-H2A inh 14.5
COC(=O)c1[nH]c(=O)c2ccccc2c1O	LANA-H2A inh 23
Cc1cccc2cc(CN(C(=O)c3cccc([N+](=O)[O-])c3)C(C)C)c(=O)[nH]c12	DSG3 Ab inh 59.5
COc1ccc(C(=O)N2CCn3c2nc2ccccc23)cc1	none
O=C(N/N=C/c1coc2ccc(Cl)cc2c1=O)c1ccc(O)cc1	HDAC3 inh 97 (no result: DSG3 Ab inh)
COc1cc(N2CCCC2)c(OC)cc1/C=C(/C#N)c1ccc(F)cc1	LANA-H2A inh -69
COc1ccccc1C(CNC(=O)c1ccc(S(=O)(=O)N2CCCCC2)cc1)N(C)C (stereo not drawn)	LANA-H2A inh active (no result: DSG3 Ab inh)
O=S(=O)(c1ccc(Cl)cc1)N1CCC(O)(c2cccnc2)CC1	T cell modulator 0.0
Cc1ccc(NC(=O)CSCC(=O)NNC(=O)c2ccoc2C)cc1	none
COc1ccc(CNC(=O)c2c(O)c3cc(OC)c(OC)cc3[nH]c2=O)cc1OC	DSG3 Ab inh 79
C=CCNc1nc(Nc2ccccc2F)nc(OCC)n1	LANA-H2A inh 15.7
O=C(COC(=O)/C=C/c1cccc(Cl)c1)NC1CC1	LANA-H2A inh 19
O=C(COC(=O)/C=C/c1cccc(Cl)c1)NC1CCCC1	none
CCOc1ccc(/C=C/C2=Cc3c(sc(NC(=O)CSc4n[nH]c(N)n4)c3C#N)C(C)(C)C2)cc1	DSG3 Ab inh 81
C#CCOCCOCCOCCNc1nc(N2CCN(C(=O)[C@H](CC(N)=O)n3cc([C@@H](N)CC(N)=O)nn3)CC2)nc(N2CCN(C(=O)[C@H](CC(N)=O)n3cc([C@@H](N)CC(N)=O)nn3)CC2)n1	none
COC(=O)C[C@@H]1C[C@@H]2c3cc(NC(=O)NC4CCCCC4)ccc3O[C@@H]2[C@H](CO)O1	none (no result: LANA-H2A inh, HDAC3 inh, Arrestin-AP2 inh, T cell modulator)
CC1CC1C(=O)OCC(=O)Nc1ccccc1Oc1ccccc1 (stereo not drawn)	LANA-H2A inh 35 (no result: Arrestin-AP2 inh)
COc1ccc(/C=C2\C(=O)ON=C2c2ccccc2)cc1	none
CCCCn1c(N)c(-c2nc3ccccc3s2)c2c([N+](=O)[O-])nn(C)c(=O)c21	DSG3 Ab inh 84.5
COc1ccc(N2CCN(C(=S)Nc3cccc(C)c3C)CC2)cc1	DSG3 Ab inh 48.6
CN1OC[C@@H]2CN(Cc3ccccc3)[C@H](c3cccc(-c4ccc(C#N)cc4)c3)C[C@@H]21	none (no result: LANA-H2A inh, HDAC3 inh, T cell modulator)
O=C(c1cccc(S(=O)(=O)N2CCN(c3ccccc3)CC2)c1)N1CCN(c2ccccc2O)CC1	none (no result: LANA-H2A inh, HDAC3 inh)
CC1Nc2ncnc(N3CCN(c4ccccn4)CC3)c2N(Cc2ccccc2)C1=O (stereo not drawn)	none
COCc1nnc(NC(=O)CCN2C(=O)c3ccccc3C2=O)s1	LANA-H2A inh 16
COc1ccc(Cl)cc1-c1nc(SCC(=O)NC2CCCC2)n[nH]1	none

Bioassay records (PubChem BioAssay)
